From ChEMBL document CHEMBL1125486, “Inhibitors of blood platelet cAMP phosphodiesterase. 3. 1,3-Dihydro-2H-imidazo[4,5-b]quinolin-2-one derivatives with enhanced aqueous solubility” (J Med Chem, 1992)
Converted amounts (≈) assume the structure as drawn.

Key:
[1] = species: Homo sapiens; assay: Inhibition of ADP-induced aggregation of human platelets; format: functional
[2] = target: T1, Phosphodiesterase 3 (Homo sapiens, UniProt Q14432+Q13370); assay: Inhibition of human platelet c-AMP phosphodiesterase PDE 3
[3] = Aqueous solubility; format: physicochemical; conditions: water; read-out: S
Procedure, shortened: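 Water (0.5 mL) added to 10 mg compound at room temperature, diluted up to […] unless dissolution occurred.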

[4] = species: Homo sapiens; assay: Inhibition of ADP induced aggregation of human platelets after 15 min of incubation of the drug with PRP prior to the addition of ADP; format: functional; conditions: 0.25 h
[5] = test system: Oryctolagus cuniculus; assay: Inhibition of laser induced thrombus formation in microvasculature of rabbit ear chamber at dose of 0.03 mg/kg; format: functional
Procedure, shortened: (§1)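 Conscious rabbits, laser-induced microvessel thrombosis, oral dosing; 10 trials 2 h post-dose compared with 10 predose trials in same rabbit; mean thrombus area, % inhibition; at least three rabbits per compound.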

[6] = test system: Oryctolagus cuniculus; assay: Inhibition of laser induced thrombus formation in microvasculature of rabbit ear chamber at a dose of 0.3 mg/kg; format: functional; procedure, shortened: as §1
[7] = test system: Oryctolagus cuniculus; assay: Inhibition of laser induced thrombus formation in microvasculature of rabbit ear chamber at a peroral dose of 0.1 mg/kg; format: functional; conditions: route oral; procedure, shortened: as §1
[8] = target: T1, Phosphodiesterase 3; assay: Inhibition of human platelet cAMP phosphodiesterase PDE 3
Procedure, shortened: (§2)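 Human platelet cAMP PDE enzyme preparation; IC50 read from plots of cAMP hydrolysis against compound concentration; mean of duplicate determinations; BMY 20844 positive control.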

[9] = target: T1, Phosphodiesterase 3; assay: Inhibition of human platelet cAMP Phosphodiesterase PDE 3; procedure, shortened: as §2
[10] = species: Oryctolagus cuniculus; assay: Inhibition of laser induced thrombus formation in microvasculature of rabbit ear chamber; format: functional, organism-based; procedure, shortened: as §1
[11] = Solubility in 0.25 N HCl solution; format: physicochemical; conditions: read-out: S
Procedure, shortened: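 Solubility tested as for water, 0.5 mL solvent on 10 mg solid at room temperature with up to […] dilution, but in 0.25 N HCl solution.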

[12] = test system: Oryctolagus cuniculus; assay: Inhibition of laser induced thrombus formation in microvasculature of rabbit ear chamber at a peroral dose of 1 mg/kg; format: functional; conditions: route oral; procedure, shortened: as §1
[13] = test system: Oryctolagus cuniculus; assay: Inhibition of laser induced thrombus formation in microvasculature of rabbit ear chamber at a peroral dose of 3 mg/kg; format: functional; conditions: route oral; procedure, shortened: as §1

EC50 [1] [nM] | IC50 [2] [nM] | solubility [3] [µg/mL] | SMILES | further results
6820 | 600 | < 10000 | O=C(c1ccccc1)N1CCN(c2ccc3[nH]c4nc(O)nc-4cc3c2)CC1 | 
130 | 0.3 | < 10000 | O=C(CCCOc1ccc2[nH]c3nc(O)nc-3cc2c1)N1CCN(C(c2ccc(F)cc2)c2ccc(F)cc2)CC1 | 
2030 |  | < 10000 | Oc1nc2cc3cc(N4CCCC4)ccc3[nH]c-2n1 | 
53700 | 40 | > 10000 | O=C(CCCOc1ccc2[nH]c3nc(O)nc-3cc2c1)N1CCNCC1 | 
510 | 0.4 | > 10000 | O=C(CCCOc1ccc2[nH]c3nc(O)nc-3cc2c1)N1CCN(CC2CCCCC2)CC1 | IC50 [4]: 100 nM
2440 | 2 | > 10000 | CCOC(=O)CN1CCN(C(=O)CCCOc2ccc3[nH]c4nc(O)nc-4cc3c2)CC1 | 
520 | 3 | > 10000 | COc1ccc(CN2CCN(C(=O)CCCOc3ccc4[nH]c5nc(O)nc-5cc4c3)CC2)cc1 | 
170 | 2 | < 10000 | O=C(CCCOc1ccc2[nH]c3nc(O)nc-3cc2c1)N1CCN(Cc2ccc(Cl)cc2)CC1 | 
250 | 20 | < 10000 | Oc1nc2cc3cc(N4CCOCC4)ccc3[nH]c-2n1 | 
1300 | 0.5 | > 10000 | O=C(CCCOc1ccc2[nH]c3nc(O)nc-3cc2c1)N1CCN(CC2CCCC2)CC1 | 
2430 | 1 | > 10000 | CC(C)CN1CCN(C(=O)CCCOc2ccc3[nH]c4nc(O)nc-4cc3c2)CC1 | 
1220 | 7 | > 10000 | O=C(CCCOc1ccc2[nH]c3nc(O)nc-3cc2c1)N1CCN(c2ncccn2)CC1 | 
11400 | 5 | > 10000 | O=C(CCCOc1ccc2[nH]c3nc(O)nc-3cc2c1)N1CCC(N2CCCCC2)CC1 | 
8900 | 7 | > 20000 | CN1CCN(C(=O)CCCOc2ccc3[nH]c4nc(O)nc-4cc3c2)CC1 | 
2110 | 0.4 | < 10000 | O=C(CCCOc1ccc2[nH]c3nc(O)nc-3cc2c1)N1CCN(Cc2ccc(C(F)(F)F)cc2)CC1 | 
3520 | 700 | < 10000 | CCOC(=O)N1CCN(c2ccc3[nH]c4nc(O)nc-4cc3c2)CC1 | 
50 | 2 | < 10000 | O=C(CCCOc1ccc2[nH]c3nc(O)nc-3cc2c1)N1CCN(c2ccccc2)CC1 | 
47 | 0.08 | > 10000 | O=C(CCCCOc1ccc2[nH]c3nc(O)nc-3cc2c1)N1CCN(Cc2ccccc2)CC1 | 
3700 | 0.7 | > 20000 | O=C(CCCOc1ccc2[nH]c3nc(O)nc-3cc2c1)NC1CCN(Cc2ccccc2)CC1 | 
 | 0.7 | > 10000 | O=C(CCCOc1ccc2[nH]c3nc(O)nc-3cc2c1)N1CCN(Cc2ccccc2)CC1 | inhibition in vivo at 0.03 mg/kg [5]: 41%; inhibition in vivo at 0.3 mg/kg [6]: 64%; inhibition in vivo at 0.1 mg/kg [7]: 50%
290 | 0.2 | < 10000 | O=C(CCCOc1ccc2[nH]c3nc(O)nc-3cc2c1)N1CCN(CC2CCCCCC2)CC1 | 
1420 |  | > 10000 | CCN(CC)c1ccc2[nH]c3nc(O)nc-3cc2c1 | IC50 [8]: 70 nM
> 58100 | 80 | > 10000 | Cn1c(O)nc2nc3ccc(OCCCC(=O)N4CCN(CC5CCCCC5)CC4)cc3cc21 | 
280 |  | < 10000 | COC(=O)C1CCN(c2ccc3[nH]c4nc(O)nc-4cc3c2)CC1 | 
430 | 1 | > 10000 | CCC(CC)CN1CCN(C(=O)CCCOc2ccc3[nH]c4nc(O)nc-4cc3c2)CC1 | 
20800 | 7 | > 10000 | COCCN1CCN(C(=O)CCCOc2ccc3[nH]c4nc(O)nc-4cc3c2)CC1 | 
380 | 0.7 | > 10000 | O=C(CCCOc1ccc2[nH]c3nc(O)nc-3cc2c1)N1CCN(Cc2ccsc2)CC1 | 
> 59100 | 30 | > 10000 | Cn1c(O)nc2nc3ccc(OCCCC(=O)N4CCN(Cc5ccccc5)CC4)cc3cc21 | 

EC50 [1] [nM] | IC50 [2] [nM] | solubility [3] [µg/mL] | SMILES | further results
54 | 0.2 | < 10000 | O=C(CCCOc1ccc2[nH]c3nc(O)nc-3cc2c1)N1CCN(CCC2CCCCC2)CC1 | 
4150 | 8 | > 5000 | O=C1CN2Cc3cc(OCCCC(=O)N4CCN(Cc5ccccc5)CC4)ccc3N=C2N1 | 
2020 | 0.7 | > 10000 | O=C(CCCOc1ccc2[nH]c3nc(O)nc-3cc2c1)N1CCN(CC2CCCCO2)CC1 (stereo not given) | 
330 | 0.9 | 10000 (≈ 20.4 mM) | O=C(CCCOc1ccc2[nH]c3nc(O)nc-3cc2c1)N1CCN(Cc2ccc3c(c2)OCO3)CC1 | 
12400 | 4.5 | > 10000 | CN(CCc1ccccn1)C(=O)CCCOc1ccc2[nH]c3nc(O)nc-3cc2c1 | 
530 | 2 | > 10000 | O=C(CCCOc1ccc2[nH]c3nc(O)nc-3cc2c1)N1CCN(Cc2ccc(F)cc2)CC1 | 
920 | 9 | 2000 (≈ 3.89 mM) | O=C(CCCOc1ccc2[nH]c3nc(O)nc-3cc2c1)N1CCN(Cc2cccc(C(F)(F)F)c2)CC1 | 
> 56500 |  | > 10000 | O=C(CCCOc1ccc2[nH]c3nc(O)nc-3cc2c1)N1CCN(CC(=O)N2CCCC2)CC1 | IC50 [9]: 6 nM
62 | 3 | < 10000 | O=C(CCCOc1ccc2[nH]c3nc(O)nc-3cc2c1)N1CCN(C(c2ccccc2)c2ccccc2)CC1 | 
> 37000 |  | < 10000 | CN(C(=O)C1CCN(c2ccc3[nH]c4nc(O)nc-4cc3c2)CC1)C1CCCCC1 | 
270 | 0.3 | < 10000 | CC(C)(C)OC(=O)N1CCN(C(=O)CCCOc2ccc3[nH]c4nc(O)nc-4cc3c2)CC1 | 
30200 | 20 | < 10000 | O=C(O)C1CCN(c2ccc3[nH]c4nc(O)nc-4cc3c2)CC1 | 
710 | 0.6 | > 10000 | O=C(CCCCCOc1ccc2[nH]c3nc(O)nc-3cc2c1)N1CCN(CC2CCCCC2)CC1 | 
51 | 0.03 | > 10000 | O=C(CCCCOc1ccc2[nH]c3nc(O)nc-3cc2c1)N1CCN(CC2CCCCC2)CC1 | IC50 [10]: 0.03 mg/kg; inhibition in vivo at 0.1 mg/kg [7]: > 50%
720 | 0.6 | < 10000 | O=C(CCCOc1ccc2[nH]c3nc(O)nc-3cc2c1)N1CCN(c2cccc(C(F)(F)F)c2)CC1 | 
79800 | 20 |  | CN1CCCC1CCNC(=O)CCCOc1ccc2[nH]c3nc(O)nc-3cc2c1 (stereo not given) | solubility [11]: > 10000 µg/mL
4500 | 4 | > 20000 | O=C(CCCOc1ccc2[nH]c3nc(O)nc-3cc2c1)NCCN1CCCCC1 | 
380 | 0.7 | > 10000 | O=C(CCCOc1ccc2[nH]c3nc(O)nc-3cc2c1)N1CCN(Cc2cccs2)CC1 | 
900 |  | > 10000 | Oc1nc2cc3cc(N4CCCCC4)ccc3[nH]c-2n1 | inhibition in vivo at 1 mg/kg [12]: 32%; inhibition in vivo at 3 mg/kg [13]: 59%
8060 | 5000 | < 10000 | Oc1nc2cc3cc(N4CCN(c5ccccc5)CC4)ccc3[nH]c-2n1 | 
37900 |  | < 10000 | COc1ccc(C(=O)N2CCN(c3ccc4[nH]c5nc(O)nc-5cc4c3)CC2)cc1OC | 
110 | 0.3 | < 10000 | O=C(CCCOc1ccc2[nH]c3nc(O)nc-3cc2c1)N1CCN(CCc2ccccc2C(F)(F)F)CC1 | 
670 | 5 | > 10000 | O=C(CCCOc1ccc2[nH]c3nc(O)nc-3cc2c1)N1CCN(c2ccccn2)CC1 | 
680 | 0.4 | < 10000 | CCCC(CCC)CN1CCN(C(=O)CCCOc2ccc3[nH]c4nc(O)nc-4cc3c2)CC1 | 
750 | 0.9 | > 10000 | O=C(CCCOc1ccc2[nH]c3nc(O)nc-3cc2c1)N1CCN(C2CCCCCC2)CC1 | 
7230 | 6 | > 5000 | O=C1CN2Cc3cc(OCCCC(=O)N4CCN(CC5CCCCC5)CC4)ccc3N=C2N1 | 
190 | 2 | < 10000 | O=C(CCCOc1ccc2[nH]c3nc(O)nc-3cc2c1)N1CCN(CCc2ccccc2)CC1 | 

SMILES | EC50 [1] [nM] | IC50 [2] [nM] | solubility [3] [µg/mL] | further results
O=C(CCCOc1ccc2[nH]c3nc(O)nc-3cc2c1)NC1CN2CCC1CC2 (stereo not given) | 12400 | 40 | > 10000 | 
